We go through 7 compounds from ChEMBL document CHEMBL2021810, “Synthesis, anticancer activities, and cellular uptake studies of lipophilic derivatives of doxorubicin succinate” (J Med Chem, 2012).

pIC50: −log10 of the molar value. Active and inactive are the calls of the source. No cut-off for these calls is given here.

In data set [1] the test system is MDA-MB-468. In words: Inhibition of cell proliferation of human MDA-MB-468 cells at 1 uM after 120 hrs by CellTiter assay. In kind it is functional. Conditions: MDA-MB-468, 120 h.
The nature of data set [2]: Cellular uptake in doxorubicin-resistant human SKOV3 cells at 5 uM incubated for 1 hr followed by incubation with fresh media for 24 hrs measured by confocal microscopic analysis. In kind it is ADME, cell-based, Cytoplasm. The note with it: sk-ov-3, 1 h. In outline:
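SK-OV-3 cells seeded overnight on coverslips in EMEM, exposed to 5 μM compound in opti-MEM for 1 h at 37 °C, washed, then kept in fresh serum-containing medium 24 h; PBS-washed and imaged by laser scanning confocal microscopy, rhodamine and phase contrast channels.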

The subject of data set [3] is SK-OV-3. The experiment in a line: Cytotoxicity against human SKOV3 cells at 10 uM incubated for 2 hrs followed by incubation in compound-free medium for 72 hrs by MTT assay. In kind it is functional. In outline: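 SK-OV-3 cells plated overnight at 5000 cells/well; exposed to compound (up to 10 μM), then medium replaced with drug-free medium for 72 h; MTT added 2 h, formazan read at 490 nm; % cytotoxicity = (OD untreated − OD treated)/OD untreated × 100.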
(Tetrazolium dyes change colour on reduction, which living cells bring about.)

Data set [4] is described as follows: Drug uptake in doxorubicin-resistant human SKOV3 cell nucleus at 5 uM after 1 hr by confocal microscopic analysis. In kind it is ADME, cell-based. Conditions: sk-ov-3, 1 h. Put shortly:
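Coverslip-grown SK-OV-3 cells (seeded overnight, EMEM) treated with 5 μM compound in opti-MEM for 1 h at 37 °C, PBS-washed three times, mounted and imaged by laser scanning confocal microscopy using rhodamine and phase contrast channels for Dox fluorescence.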

The target of data set [5] is DNA topoisomerase 2-alpha (Homo sapiens) (UniProt P11388). Conditions: 5 uM.
DNA topoisomerase 2-alpha (Homo sapiens), sequence (P11388 whole entry): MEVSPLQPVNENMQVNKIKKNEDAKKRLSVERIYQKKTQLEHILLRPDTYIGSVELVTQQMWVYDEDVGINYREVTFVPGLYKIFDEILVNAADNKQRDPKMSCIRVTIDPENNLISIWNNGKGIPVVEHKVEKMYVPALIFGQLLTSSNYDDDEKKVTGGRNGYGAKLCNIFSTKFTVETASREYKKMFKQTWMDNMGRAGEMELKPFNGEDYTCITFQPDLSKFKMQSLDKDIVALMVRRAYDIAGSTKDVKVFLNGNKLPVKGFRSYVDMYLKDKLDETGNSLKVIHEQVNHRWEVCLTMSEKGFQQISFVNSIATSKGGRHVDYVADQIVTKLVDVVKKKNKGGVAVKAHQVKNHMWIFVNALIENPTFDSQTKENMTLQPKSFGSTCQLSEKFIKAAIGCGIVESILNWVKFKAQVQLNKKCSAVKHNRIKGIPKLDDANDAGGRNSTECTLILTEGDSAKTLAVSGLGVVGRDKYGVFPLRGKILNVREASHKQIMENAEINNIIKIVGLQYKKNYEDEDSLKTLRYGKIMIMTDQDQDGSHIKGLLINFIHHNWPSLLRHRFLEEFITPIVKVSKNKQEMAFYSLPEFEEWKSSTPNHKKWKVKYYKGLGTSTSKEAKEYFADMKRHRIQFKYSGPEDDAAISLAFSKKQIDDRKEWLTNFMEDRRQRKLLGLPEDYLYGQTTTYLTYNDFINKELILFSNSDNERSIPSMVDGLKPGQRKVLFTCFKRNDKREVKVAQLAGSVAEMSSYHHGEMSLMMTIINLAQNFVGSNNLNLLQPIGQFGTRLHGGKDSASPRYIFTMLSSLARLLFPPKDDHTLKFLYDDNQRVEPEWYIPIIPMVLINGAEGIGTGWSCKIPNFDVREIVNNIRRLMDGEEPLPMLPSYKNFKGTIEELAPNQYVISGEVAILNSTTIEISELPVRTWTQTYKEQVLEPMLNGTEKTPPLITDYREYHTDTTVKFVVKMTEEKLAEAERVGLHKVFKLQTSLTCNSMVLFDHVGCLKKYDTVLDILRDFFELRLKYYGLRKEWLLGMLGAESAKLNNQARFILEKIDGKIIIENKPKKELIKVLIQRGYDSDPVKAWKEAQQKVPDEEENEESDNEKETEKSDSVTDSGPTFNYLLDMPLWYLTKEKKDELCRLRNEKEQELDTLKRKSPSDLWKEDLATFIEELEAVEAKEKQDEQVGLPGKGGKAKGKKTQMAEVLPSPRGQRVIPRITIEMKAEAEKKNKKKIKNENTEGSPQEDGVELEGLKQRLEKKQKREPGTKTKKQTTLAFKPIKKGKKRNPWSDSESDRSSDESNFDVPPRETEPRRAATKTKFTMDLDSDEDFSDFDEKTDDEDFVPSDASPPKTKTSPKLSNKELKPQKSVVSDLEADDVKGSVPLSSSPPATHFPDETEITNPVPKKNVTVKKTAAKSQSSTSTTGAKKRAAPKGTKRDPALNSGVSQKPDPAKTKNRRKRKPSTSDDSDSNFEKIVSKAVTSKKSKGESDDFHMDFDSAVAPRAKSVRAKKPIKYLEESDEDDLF
The subject of data set [6] is SK-OV-3. The experiment in a line: Cytotoxicity against human SKOV3 cells after 48 hrs. The note with it: SK-OV-3, 48 h. In kind it is functional, cell-based.
Data set [7] relates to CCRF-CEM. The experiment in a line: Inhibition of cell proliferation of human CCRF-CEM cells after 96 hrs by CellTiter assay. The class given is functional, cell-based.
For data set [8], the target named is DNA topoisomerase 2-alpha (Homo sapiens) (UniProt P11388). In words: Inhibition of topoisomerase 2-mediated KDNA decatenation at 25 uM after 30 mins by gel electrophoretic analysis. In outline: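 Eukaryotic Topo II decatenation of kDNA (0.1 μg) in Tris-HCl 50 mM pH 8.0, NaCl 150 mM, MgCl2 10 mM, DTT 0.5 mM, ATP 2 mM with compound at 1–25 μM final, 30 min at 37 °C; stopped with sarkosyl buffer; products resolved on 1% agarose with ethidium bromide.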

For data set [9], the system named is CCRF-CEM. The experiment in a line: Inhibition of cell proliferation of human CCRF-CEM cells at 1 uM after 96 to 120 hrs by CellTiter assay. In kind it is functional.
The test system of data set [10] is CCRF-CEM. In words: Growth inhibition of human CCRF-CEM cells at 1 uM after 96 hrs by CellTiter assay. In kind it is functional, cell-based.
Data set [11] concerns SK-OV-3. The experiment in a line: Growth inhibition of human SKOV3 cells at 1 uM after 96 hrs by CellTiter assay. In kind it is functional, cell-based.
The subject of data set [12] is HT-29. In words: Inhibition of cell proliferation of human HT-29 cells at 1 uM after 96 to 120 hrs by CellTiter assay. The class given is functional.
Data set [13] deals with MDA-MB-361. The experiment in a line: Growth inhibition of human MDA-MB-361 cells at 1 uM after 96 hrs by CellTiter assay. The class given is functional, cell-based.
The subject of data set [14] is MDA-MB-361. The experiment in a line: Inhibition of cell proliferation of human MDA-MB-361 cells at 1 uM by CellTiter assay. The note with it: TDE = time-dependent effect. The class given is functional, cell-based.
Data set [15] has as its system CCRF-CEM. In words: Inhibition of cell proliferation of human CCRF-CEM cells at 1 uM by CellTiter assay. Conditions: TDE = time-dependent effect. In kind it is functional, cell-based.
Data set [16] relates to SK-OV-3. In words: Inhibition of cell proliferation of human SKOV3 cells at 1 uM by CellTiter assay. In kind it is functional, cell-based. The note with it: TDE = time-dependent effect.
For data set [17], the system named is SK-OV-3. The experiment in a line: Inhibition of cell proliferation of human SKOV3 cells at 1 uM after 96 to 120 hrs by CellTiter assay. The class given is functional.
In data set [18] the test system is HT-29. The experiment in a line: Growth inhibition of human HT-29 cells at 1 uM after 96 hrs by CellTiter assay. The class given is functional, cell-based.
For data set [19], the system named is MDA-MB-468. In words: Inhibition of cell proliferation of human MDA-MB-468 cells at 1 uM after 96 to 120 hrs by CellTiter assay. The class given is functional.
The subject of data set [20] is MDA-MB-361. In words: Inhibition of cell proliferation of human MDA-MB-361 cells at 1 uM after 96 to 120 hrs by CellTiter assay. In kind it is functional.
The test system of data set [21] is HT-29. In words: Inhibition of cell proliferation of human HT-29 cells at 1 uM by CellTiter assay. Conditions: TDE = time-dependent effect. The class given is functional, cell-based.
The subject of data set [22] is MDA-MB-468. The experiment in a line: Inhibition of cell proliferation of human MDA-MB-468 cells at 1 uM by CellTiter assay. The class given is functional, cell-based. The note with it: TDE = time-dependent effect.
In data set [23] the test system is MDA-MB-468. In words: Growth inhibition of human MDA-MB-468 cells at 1 uM after 96 hrs by CellTiter assay. The class given is functional, cell-based.

Consider `COc1cccc2c1C(=O)c1c(O)c3c(c(O)c1C2=O)C[C@@](O)(C(=O)CO)C[C@@H]3O[C@H]1C[C@H](N)[C@H](O)[C@H](C)O1` [DOXORUBICIN], for which the inhibition at 1 µM with MDA-MB-468 [1] was found to be 69.1%. For the same compound, the Drug uptake result is on record as “Not Active” in data set [2] and “Active” in [4]. In addition, the Activity in the data set with SK-OV-3 [3] was found to be 51.5%. In addition, in data set [5], the inhibition result was “Active”. Further, the pIC50 in the data set with SK-OV-3 [6] was 5.30; in the data set with CCRF-CEM [7] it was 7.35.

With `CCCCCCCCCCCCCCCC(=O)N[C@H]1C[C@H](O[C@H]2C[C@](O)(C(=O)CO)Cc3c(O)c4c(c(O)c32)C(=O)c2c(OC)cccc2C4=O)O[C@@H](C)[C@H]1O`, in data set [8], the inhibition result was “inactive”.

Regarding `CCCCCCCCCCNC(=O)CCC(=O)OCC(=O)[C@]1(O)Cc2c(O)c3c(c(O)c2[C@@H](O[C@H]2C[C@H](N)[C@H](O)[C@H](C)O2)C1)C(=O)c1c(OC)cccc1C3=O`, the inhibition at 1 µM in the data set with CCRF-CEM [9] was 69%; in the data set with HT-29 [12], 60%; in the data set on SK-OV-3 [17] it was 54%; in the data set on MDA-MB-468 [19], 49%; with MDA-MB-361 [20], 66%. Also, the “growth inhibition (GI)” value in the data set with CCRF-CEM [10], in the data set with SK-OV-3 [11], in the data set on MDA-MB-361 [13], in the data set with HT-29 [18] and with MDA-MB-468 [23] was “Active” in each case. The inhibition result in the data set on MDA-MB-361 [14], in the data set on CCRF-CEM [15], in the data set with SK-OV-3 [16], in the data set with HT-29 [21] and in the data set on MDA-MB-468 [22] was “tde” each time. This compound showed a pIC50 in the data set with CCRF-CEM [7] of 7.12.

Regarding `CCCCCCCCCCCCCCOC(=O)CCC(=O)OCC(=O)[C@]1(O)Cc2c(O)c3c(c(O)c2[C@@H](O[C@H]2C[C@H](N)[C@H](O)[C@H](C)O2)C1)C(=O)c1c(OC)cccc1C3=O`, the inhibition at 1 µM in the data set on CCRF-CEM [9] turned out to be 69%; in the data set on HT-29 [12], 60%; in the data set with SK-OV-3 [17], 54%; in the data set with MDA-MB-468 [19] it was 49%; with MDA-MB-361 [20], 66%. The “growth inhibition (GI)” value with CCRF-CEM [10], in the data set on SK-OV-3 [11], in the data set with MDA-MB-361 [13], in the data set with HT-29 [18] and in the data set with MDA-MB-468 [23] was “Active” each time. Further, the inhibition entry in the data set on MDA-MB-361 [14], in the data set with CCRF-CEM [15], in the data set on SK-OV-3 [16], in the data set on HT-29 [21] and in the data set on MDA-MB-468 [22] was “tde” each time. Further, the pIC50 in the data set with CCRF-CEM [7] is 7.12.

For the compound `COc1cccc2c1C(=O)c1c(O)c3c(c(O)c1C2=O)C[C@@](O)(C(=O)COC(=O)CCC(=O)O)C[C@@H]3O[C@H]1C[C@H](N)[C@H](O)[C@H](C)O1`, the inhibition at 1 µM in the data set on CCRF-CEM [9] came to 69%; in the data set with HT-29 [12], 60%; with SK-OV-3 [17], 54%; with MDA-MB-468 [19] it was 49%; with MDA-MB-361 [20], 66%. Besides, the “growth inhibition (GI)” value in the data set with CCRF-CEM [10], with SK-OV-3 [11], with MDA-MB-361 [13], in the data set on HT-29 [18] and in the data set with MDA-MB-468 [23] was “Active” in each case. For the same compound, the inhibition entry in the data set with MDA-MB-361 [14], in the data set with CCRF-CEM [15], in the data set on SK-OV-3 [16], with HT-29 [21] and with MDA-MB-468 [22] was “tde” each time. This compound also had a pIC50 in the data set on CCRF-CEM [7] of 7.12.

As for `CCCCCCCCCCCCCCCCNC(=O)CCC(=O)OCC(=O)[C@]1(O)Cc2c(O)c3c(c(O)c2[C@@H](O[C@H]2C[C@H](N)[C@H](O)[C@H](C)O2)C1)C(=O)c1c(OC)cccc1C3=O`, the inhibition at 1 µM was 69% in the data set on CCRF-CEM [9]; 60% in the data set with HT-29 [12]; 54% in the data set with SK-OV-3 [17]; 49% with MDA-MB-468 [19]; 66% in the data set with MDA-MB-361 [20]. The “growth inhibition (GI)” value with CCRF-CEM [10], in the data set with SK-OV-3 [11], with MDA-MB-361 [13], in the data set with HT-29 [18] and with MDA-MB-468 [23] was “Active” throughout. Besides, the inhibition result in the data set on MDA-MB-361 [14], in the data set on CCRF-CEM [15], in the data set on SK-OV-3 [16], with HT-29 [21] and in the data set with MDA-MB-468 [22] was “tde” throughout. For the same compound, in the data set with CCRF-CEM [7], the pIC50 is 7.12.

With `CCCCCCCCCCCCNC(=O)CCC(=O)OCC(=O)[C@]1(O)Cc2c(O)c3c(c(O)c2[C@@H](O[C@H]2C[C@H](N)[C@H](O)[C@H](C)O2)C1)C(=O)c1c(OC)cccc1C3=O`, the inhibition at 1 µM in the data set with CCRF-CEM [9] was determined as 69%; in the data set with HT-29 [12] it was 60%; in the data set with SK-OV-3 [17], 54%; in the data set with MDA-MB-468 [19], 49%; in the data set with MDA-MB-361 [20] it was 66%. Besides, the “growth inhibition (GI)” value with CCRF-CEM [10], in the data set on SK-OV-3 [11], in the data set on MDA-MB-361 [13], in the data set on HT-29 [18] and with MDA-MB-468 [23] was “Active” throughout. In addition, the inhibition result in the data set with MDA-MB-361 [14], with CCRF-CEM [15], in the data set on SK-OV-3 [16], in the data set with HT-29 [21] and with MDA-MB-468 [22] was “tde” in each case. Also, the pIC50 in the data set with CCRF-CEM [7] is 7.12.

In general, inhibition refers to the percentage by which the read-out fell short of the control. As a reminder, the pIC50 is the negative decadic logarithm of the IC50, by convention in mol/L. Higher therefore signals a small IC50.
